Measured values gathered from unrelated publications.
Protocols differ between the studies behind these lines.
Target: Cyclin-dependent kinase-like 2 (CDKL2, Homo sapiens, UniProt Q92772)
Residues used in one study (Q92772 1-493): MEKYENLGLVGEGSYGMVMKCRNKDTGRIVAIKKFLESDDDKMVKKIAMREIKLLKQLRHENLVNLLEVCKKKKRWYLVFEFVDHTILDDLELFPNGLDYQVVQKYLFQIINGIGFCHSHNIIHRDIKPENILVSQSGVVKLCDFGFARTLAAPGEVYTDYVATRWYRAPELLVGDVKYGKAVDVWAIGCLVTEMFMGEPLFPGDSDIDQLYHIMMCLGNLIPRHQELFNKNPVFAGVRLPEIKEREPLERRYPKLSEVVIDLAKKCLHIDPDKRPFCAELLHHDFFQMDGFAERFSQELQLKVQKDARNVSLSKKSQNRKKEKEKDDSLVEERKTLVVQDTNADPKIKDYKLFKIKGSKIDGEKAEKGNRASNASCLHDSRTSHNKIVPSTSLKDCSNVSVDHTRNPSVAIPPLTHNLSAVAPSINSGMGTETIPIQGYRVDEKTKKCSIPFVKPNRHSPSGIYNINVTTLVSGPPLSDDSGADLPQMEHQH

The remaining binding of `CN(C)c1nccc(-c2cnc3ncccn23)n1` is reported as 100% (binding; 1 µM).
The remaining binding of `COc1cnc(Nc2cccc(S(N)(=O)=O)c2)nc1N1CCN(c2ccccc2)C(=O)C1` is reported as 98% (binding, competition with immobilised ligand; 1 µM).
For `N[C@H]1CCN(c2nccc(-c3cnn4ncccc34)n2)C1`, the remaining binding was 99% (binding; 1 µM).
For `N#Cc1ccc(Nc2ccc3[nH]c(=O)[nH]c3c2)c(Cl)c1`, the remaining binding was 100% (binding, competition with immobilised ligand; 1 µM).
The remaining binding of `Nc1ncc2c(n1)-c1c([nH]c3ccc(C#CC4CC4)cc13)CCCC2` is reported as 96% (binding, competition with immobilised ligand; 1 µM).
`Cc1nc(C2CCN(C(=O)c3ccc(OC(F)(F)F)cc3N)CC2)c2ncc(N3CCN(C)CC3)cc2n1` gave a remaining binding of 100% (cell-free assay, competition with immobilised ligand; 1 µM).
The remaining binding of `O=C(c1ccc(Nc2nccc(-c3cc4ccccc4s3)n2)cc1)N1CCC(N2CCCC2)CC1` is reported as 8.8% (binding, competition with immobilised ligand; 1 µM).
`O=C(NCC1CCOCC1)c1n[nH]cc1NC(=O)c1c(F)cccc1F` gave a remaining binding of 93% (binding, competition with immobilised ligand; 1 µM).
`CNC(=O)[C@@H]1CC[C@@H](n2c(-c3ccc4cnccc4c3)nc3ccc(C(=O)NCc4cccc(C(N)=O)c4)cc32)C1` has a remaining binding of 100% (binding, competition with immobilised ligand; 1 µM).
`Cc1cnn2ncc(-c3ccnc(N(C)C)n3)c2c1` gave a remaining binding of 100% (binding; 1 µM).
The remaining binding of `C=CC(=O)N1CCC(C(=O)NCC(=O)N2CCN(c3nc(-c4cnc(N)nc4C(F)F)nc(N4CCOCC4)n3)CC2)CC1` is reported as 100% (binding, competition with immobilised ligand; 1 µM).
`c1cnn2ncc(-c3ccnc(N4CCC45COC5)n3)c2c1` has a remaining binding of 91% (binding; 1 µM).
The remaining binding of `O=C1CCc2cc(Nc3cc(OC4CCOCC4)c([N+](=O)[O-])cc3Cl)ccc2N1` is reported as 92% (cell-free assay, competition with immobilised ligand; 1 µM).
`C[C@H]1CCN(c2nccc(-c3cnn4ncccc34)n2)C1` gave a remaining binding of 100% (binding; 1 µM).
For `CS(=O)(=O)N1CCCC(NC(=O)[C@H](CCC2CCCCC2)NC(=O)c2ccc(CNc3ncnc4c3nnn4-c3ccccc3)cc2)C1` (stereo partly shown), the remaining binding was 100% (cell-free assay, competition with immobilised ligand; 0.1 µM).
The remaining binding of `CN(C)c1ncc(F)c(-c2cnn3ncccc23)n1` is reported as 89% (binding; 1 µM).
For `CCN1CCN(Cc2ccc(C(=O)Nc3ccc(C)c(Oc4ccc5c(c4)CC(=O)N5)c3)cc2C(F)(F)F)CC1`, the remaining binding was 75% (binding, competition with immobilised ligand; 1 µM).
`Cc1cnc(Nc2ccc(C(=O)N3CCC(N4CCCC4)CC3)cc2)nc1-c1cc2ccccc2s1` gave a remaining binding of 12% (binding, competition with immobilised ligand; 1 µM).
With `CN(C)C(=O)Cn1cc(-c2nc(C3(c4ccc(-c5cnc(N)nc5)cc4)CC3)no2)cn1` the remaining binding was 100% (cell-free assay, competition with immobilised ligand; 1 µM).
With `COc1ncc2cc3ccccc3nc2c1C#N` the remaining binding was 90% (binding, competition with immobilised ligand; 5 µM).
With `O=C(Nc1cccnn1)N1CC(C/C=C/c2cncc(Oc3ccc(C(F)(F)F)cn3)n2)C1` the remaining binding was 100% (cell-free assay, competition with immobilised ligand; 1 µM).
`O=C(NCCCN1CCOCC1)c1ccc(Nc2nccc(-c3cc4ccccc4s3)n2)cc1` has a remaining binding of 7.3% (binding, competition with immobilised ligand; 1 µM).
